Reference: the M2OR odorant receptor database

Columns and labels:
Settings in all cases: stereoisomer not certain
O5AN1 = tested on: T1, O5AN1
T1 sequence (whole entry): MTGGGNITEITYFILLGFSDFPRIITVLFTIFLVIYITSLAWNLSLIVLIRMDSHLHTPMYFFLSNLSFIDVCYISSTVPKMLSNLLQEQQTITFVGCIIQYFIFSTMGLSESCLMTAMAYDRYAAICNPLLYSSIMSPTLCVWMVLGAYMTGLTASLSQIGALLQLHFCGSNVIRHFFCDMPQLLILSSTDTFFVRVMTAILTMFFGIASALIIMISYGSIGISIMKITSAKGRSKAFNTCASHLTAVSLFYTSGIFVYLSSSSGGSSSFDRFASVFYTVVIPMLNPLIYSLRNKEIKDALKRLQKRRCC
How it was run: (§1)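 Transient luciferase assays in mammalian cell lines were common, though methods varied by source. The values come from published papers and their supplementary material, with extra details from the original authors when needed. Responsive refers to a measured signal the original authors judged statistically different from baseline, and non-responsive (inactive) to the remainder.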

O56A4 I247A = tested on: O56A4 I247A
How it was run: as §1

O56A4 I247V = tested on: O56A4 I247V
How it was run: as §1

O56A4 = tested on: O56A4
How it was run: as §1

O56A5 V104L = tested on: O56A5 V104L
How it was run: as §1

O56B1 C106R L214F = tested on: O56B1 C106R L214F
How it was run: as §1

O56B1 L214F = tested on: O56B1 L214F
How it was run: as §1

O56B4 = tested on: O56B4
How it was run: as §1

O5AC2 = tested on: O5AC2
How it was run: as §1

O5AK2 M92I = tested on: O5AK2 M92I
How it was run: as §1

O5AN1 C142Y L289F = tested on: O5AN1 C142Y L289F
How it was run: as §1

O5AN1 L289F = tested on: O5AN1 L289F
How it was run: as §1

O5AP2 A105T = tested on: O5AP2 A105T
How it was run: as §1

O5AU1 = tested on: O5AU1
How it was run: as §1

O5H14 = tested on: O5H14
How it was run: as §1

O5H15 V108I S148T T167S = tested on: O5H15 V108I S148T T167S
How it was run: as §1

O6C65 T222A = tested on: O6C65 T222A
How it was run: as §1

O6C70 L181P = tested on: O6C70 L181P
How it was run: as §1

O7E24 S193F P242S = tested on: O7E24 S193F P242S
How it was run: as §1

O7E24 = tested on: O7E24
How it was run: as §1

Measured: odorant receptor agonist call

O56A5 V104L, sequence (as listed by the source, stated change not applied): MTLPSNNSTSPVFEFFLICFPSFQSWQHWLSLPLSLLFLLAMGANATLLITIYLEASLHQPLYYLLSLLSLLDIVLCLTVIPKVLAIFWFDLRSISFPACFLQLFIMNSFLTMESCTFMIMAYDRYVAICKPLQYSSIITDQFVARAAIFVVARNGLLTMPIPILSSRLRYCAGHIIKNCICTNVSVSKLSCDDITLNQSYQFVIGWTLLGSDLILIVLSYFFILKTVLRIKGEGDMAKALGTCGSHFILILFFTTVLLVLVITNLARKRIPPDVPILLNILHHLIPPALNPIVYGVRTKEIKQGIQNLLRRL
O5AK2 M92I, sequence (as listed by the source, stated change not applied): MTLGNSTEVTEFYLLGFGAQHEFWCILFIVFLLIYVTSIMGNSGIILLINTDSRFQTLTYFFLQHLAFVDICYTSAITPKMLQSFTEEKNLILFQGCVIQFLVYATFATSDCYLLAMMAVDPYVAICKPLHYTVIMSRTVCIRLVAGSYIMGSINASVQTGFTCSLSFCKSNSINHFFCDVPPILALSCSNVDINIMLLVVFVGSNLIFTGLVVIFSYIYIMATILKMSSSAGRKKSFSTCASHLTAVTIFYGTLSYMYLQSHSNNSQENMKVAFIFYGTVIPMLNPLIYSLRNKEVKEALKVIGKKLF
O5H14, sequence (as listed by the source): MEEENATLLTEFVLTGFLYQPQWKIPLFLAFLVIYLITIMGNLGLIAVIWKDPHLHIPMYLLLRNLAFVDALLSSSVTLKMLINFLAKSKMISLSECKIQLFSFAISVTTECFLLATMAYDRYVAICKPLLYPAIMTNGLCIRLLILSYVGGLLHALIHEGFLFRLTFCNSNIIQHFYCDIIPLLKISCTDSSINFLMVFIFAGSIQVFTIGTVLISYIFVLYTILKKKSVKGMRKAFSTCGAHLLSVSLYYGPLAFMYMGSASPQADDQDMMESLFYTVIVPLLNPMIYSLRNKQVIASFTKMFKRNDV
O5AU1, sequence (as listed by the source): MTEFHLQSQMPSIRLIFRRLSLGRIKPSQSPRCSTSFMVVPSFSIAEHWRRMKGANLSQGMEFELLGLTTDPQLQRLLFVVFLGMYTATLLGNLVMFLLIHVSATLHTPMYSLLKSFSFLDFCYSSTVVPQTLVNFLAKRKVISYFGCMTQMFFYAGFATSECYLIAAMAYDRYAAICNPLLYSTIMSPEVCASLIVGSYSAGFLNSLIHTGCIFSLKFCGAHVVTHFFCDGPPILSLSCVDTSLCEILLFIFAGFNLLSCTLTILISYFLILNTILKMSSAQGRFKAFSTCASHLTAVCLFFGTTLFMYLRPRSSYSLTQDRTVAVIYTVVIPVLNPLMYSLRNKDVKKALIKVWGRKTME
O56A4 I247V, sequence (as listed by the source, stated change not applied): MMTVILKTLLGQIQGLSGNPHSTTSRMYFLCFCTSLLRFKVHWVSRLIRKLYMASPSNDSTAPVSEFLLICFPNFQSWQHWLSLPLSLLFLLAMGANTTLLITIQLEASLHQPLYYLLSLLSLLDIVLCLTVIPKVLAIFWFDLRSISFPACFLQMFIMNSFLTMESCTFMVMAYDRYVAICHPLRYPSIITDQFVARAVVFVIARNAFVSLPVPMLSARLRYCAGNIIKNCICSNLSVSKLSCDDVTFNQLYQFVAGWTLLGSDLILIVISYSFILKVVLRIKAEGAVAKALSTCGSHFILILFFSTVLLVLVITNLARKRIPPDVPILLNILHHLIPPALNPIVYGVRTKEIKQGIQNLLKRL
O6C70 L181P, sequence (as listed by the source, stated change not applied): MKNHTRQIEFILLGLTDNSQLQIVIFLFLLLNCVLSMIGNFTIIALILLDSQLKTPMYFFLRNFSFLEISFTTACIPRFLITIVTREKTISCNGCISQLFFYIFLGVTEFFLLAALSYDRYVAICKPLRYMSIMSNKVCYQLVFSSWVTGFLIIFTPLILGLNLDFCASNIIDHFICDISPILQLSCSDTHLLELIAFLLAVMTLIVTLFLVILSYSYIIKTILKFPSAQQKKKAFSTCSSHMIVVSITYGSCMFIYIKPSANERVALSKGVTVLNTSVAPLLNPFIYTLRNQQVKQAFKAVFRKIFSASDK
O5AC2, sequence (as listed by the source): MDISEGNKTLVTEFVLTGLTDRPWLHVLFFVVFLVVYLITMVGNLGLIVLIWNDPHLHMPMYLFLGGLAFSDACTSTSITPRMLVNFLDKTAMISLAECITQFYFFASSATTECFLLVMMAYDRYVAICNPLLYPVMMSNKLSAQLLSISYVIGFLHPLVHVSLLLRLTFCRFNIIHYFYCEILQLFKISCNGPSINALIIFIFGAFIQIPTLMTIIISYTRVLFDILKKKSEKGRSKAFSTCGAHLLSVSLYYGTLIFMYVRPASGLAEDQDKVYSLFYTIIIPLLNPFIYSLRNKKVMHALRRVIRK
O56A4 I247A, sequence (as listed by the source, stated change not applied): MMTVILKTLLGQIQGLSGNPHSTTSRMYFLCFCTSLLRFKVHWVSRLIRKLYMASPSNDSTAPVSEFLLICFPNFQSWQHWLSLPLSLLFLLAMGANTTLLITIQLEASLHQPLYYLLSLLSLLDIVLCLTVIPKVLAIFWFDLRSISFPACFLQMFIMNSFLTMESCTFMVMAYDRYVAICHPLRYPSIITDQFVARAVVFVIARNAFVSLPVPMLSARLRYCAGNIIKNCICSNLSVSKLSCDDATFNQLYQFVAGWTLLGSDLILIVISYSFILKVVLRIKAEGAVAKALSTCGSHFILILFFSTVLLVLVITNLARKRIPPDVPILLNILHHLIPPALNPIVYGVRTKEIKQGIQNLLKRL
O7E24, sequence (as listed by the source): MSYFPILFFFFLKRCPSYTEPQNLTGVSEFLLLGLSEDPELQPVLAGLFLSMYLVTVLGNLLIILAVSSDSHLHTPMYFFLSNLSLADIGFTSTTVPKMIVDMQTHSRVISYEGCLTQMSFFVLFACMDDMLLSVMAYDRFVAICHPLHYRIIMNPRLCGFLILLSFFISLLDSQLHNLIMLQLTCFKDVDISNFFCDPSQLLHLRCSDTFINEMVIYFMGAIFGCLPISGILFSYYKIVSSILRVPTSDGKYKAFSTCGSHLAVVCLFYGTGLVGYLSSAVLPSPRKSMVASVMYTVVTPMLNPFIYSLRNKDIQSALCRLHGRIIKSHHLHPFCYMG
O5AP2 A105T, sequence (as listed by the source, stated change not applied): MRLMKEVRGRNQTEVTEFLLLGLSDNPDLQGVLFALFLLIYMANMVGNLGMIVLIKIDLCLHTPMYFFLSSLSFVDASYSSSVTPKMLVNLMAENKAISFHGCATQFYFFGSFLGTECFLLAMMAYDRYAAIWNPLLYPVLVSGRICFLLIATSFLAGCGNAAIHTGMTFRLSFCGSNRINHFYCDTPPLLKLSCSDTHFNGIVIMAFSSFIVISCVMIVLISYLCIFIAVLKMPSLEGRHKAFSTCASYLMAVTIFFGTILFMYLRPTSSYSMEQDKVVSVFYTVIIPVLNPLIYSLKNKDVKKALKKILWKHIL
O56B1 L214F, sequence (as listed by the source, stated change not applied): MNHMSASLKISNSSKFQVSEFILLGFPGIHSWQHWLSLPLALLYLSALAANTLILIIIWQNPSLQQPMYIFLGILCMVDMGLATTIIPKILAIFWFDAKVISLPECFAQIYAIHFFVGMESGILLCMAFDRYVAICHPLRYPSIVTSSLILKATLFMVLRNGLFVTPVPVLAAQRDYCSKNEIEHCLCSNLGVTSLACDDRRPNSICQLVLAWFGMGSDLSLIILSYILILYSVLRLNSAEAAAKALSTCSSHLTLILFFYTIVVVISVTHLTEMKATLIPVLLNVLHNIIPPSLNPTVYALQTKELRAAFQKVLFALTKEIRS
O56A4, sequence (as listed by the source): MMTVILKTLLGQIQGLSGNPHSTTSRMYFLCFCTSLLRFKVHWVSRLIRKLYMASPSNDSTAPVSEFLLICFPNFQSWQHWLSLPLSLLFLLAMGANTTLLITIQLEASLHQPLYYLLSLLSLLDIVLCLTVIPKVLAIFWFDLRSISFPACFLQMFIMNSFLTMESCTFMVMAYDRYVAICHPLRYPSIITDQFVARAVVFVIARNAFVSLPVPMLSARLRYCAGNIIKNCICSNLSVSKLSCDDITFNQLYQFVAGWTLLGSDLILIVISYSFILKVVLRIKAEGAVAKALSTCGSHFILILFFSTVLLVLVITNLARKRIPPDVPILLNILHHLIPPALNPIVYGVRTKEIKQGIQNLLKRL
O6C65 T222A, sequence (as listed by the source, stated change not applied): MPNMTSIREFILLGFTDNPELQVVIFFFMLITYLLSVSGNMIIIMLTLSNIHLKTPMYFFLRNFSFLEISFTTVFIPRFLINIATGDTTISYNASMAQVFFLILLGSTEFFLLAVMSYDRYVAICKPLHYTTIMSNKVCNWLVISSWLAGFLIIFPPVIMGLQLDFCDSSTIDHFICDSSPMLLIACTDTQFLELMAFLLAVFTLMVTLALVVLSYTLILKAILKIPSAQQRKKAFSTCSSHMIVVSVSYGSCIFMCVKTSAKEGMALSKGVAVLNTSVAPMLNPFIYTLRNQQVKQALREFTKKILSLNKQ
O56B4, sequence (as listed by the source): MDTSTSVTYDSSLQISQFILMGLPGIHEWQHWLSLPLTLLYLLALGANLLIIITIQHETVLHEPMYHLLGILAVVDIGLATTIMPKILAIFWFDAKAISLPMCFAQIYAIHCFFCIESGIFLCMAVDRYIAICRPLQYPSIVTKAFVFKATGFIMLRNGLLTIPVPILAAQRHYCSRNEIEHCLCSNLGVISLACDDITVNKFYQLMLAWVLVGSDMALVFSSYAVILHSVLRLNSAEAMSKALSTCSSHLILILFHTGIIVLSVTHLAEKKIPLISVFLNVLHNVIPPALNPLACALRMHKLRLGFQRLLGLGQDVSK
O5AN1 L289F, sequence (as listed by the source, stated change not applied): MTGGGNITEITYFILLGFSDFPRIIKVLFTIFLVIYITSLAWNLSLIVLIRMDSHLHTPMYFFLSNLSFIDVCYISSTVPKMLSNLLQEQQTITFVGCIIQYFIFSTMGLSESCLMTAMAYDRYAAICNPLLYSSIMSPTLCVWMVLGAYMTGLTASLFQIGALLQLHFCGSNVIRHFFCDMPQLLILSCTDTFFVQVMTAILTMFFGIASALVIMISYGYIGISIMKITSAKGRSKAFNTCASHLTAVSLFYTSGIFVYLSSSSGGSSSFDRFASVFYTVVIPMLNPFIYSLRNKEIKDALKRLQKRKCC

CC(=O)c1cc2c(cc1C)C(C)(C)C(C)CC2(C)C (configuration not stated)
inactive: O5AN1

C=CCOC(=O)Cc1ccccc1
not listed: O5AN1
inactive: all other assays above

CC(=O)c1cc(C(C)(C)C)cc2c1CCC2(C)C
inactive: O5AN1

Cc1c([N+](=O)[O-])c(C)c([N+](=O)[O-])c(C(C)(C)C)c1[N+](=O)[O-]
active: O5AN1
